{"data": "Experimental data gathered from unrelated publications", "observed": "cell growth or viability", "note": "Compare with care: the assays were run in different laboratories."}
{"SMILES": "[C-]#[O+].[C-]#[O+].[C-]#[O+].[C-]#[O+].[C-]#[O+].[C-]#[O+].[C-]#[O+].[C-]#[O+].[C-]#[O+].[C-]#[O+].[Mn].[Mn]", "cell line": "HEK293", "assay": "MTT", "setting": "48 h", "IC50": "5.44 µM"}
{"SMILES": "C[C@H](NC(=O)[C@H](Cc1c[nH]c2ccccc12)NC(=O)CNC(=O)[C@H](CCCNC(=N)N)NC(=O)[C@H](Cc1c[nH]c2ccccc12)NC(=O)[C@H](Cc1c[nH]c2ccccc12)NC(=O)[C@H](CO)NC(=O)[C@H](CO)NC(=O)[C@H](Cc1c[nH]c2ccccc12)NC(=O)CN)C(=O)N[C@@H](CCCCN)C(=O)N[C@@H](Cc1c[nH]c2ccccc12)C(=O)N[C@@H](C)C(=O)N[C@@H](CO)C(=O)N[C@@H](CCCCN)C(=O)NCC(=O)N[C@@H](Cc1c[nH]c2ccccc12)C(=O)NCC(=O)N[C@@H](CCCCN)C(N)=O", "cell line": "HEK293", "assay": "MTT", "IC50": "34.1 µM"}
{"SMILES": "N.N.[Cl][Pt][Cl]", "cell line": "KARPAS-422", "assay": "ATP luminescence", "setting": "72 h", "IC50": "7.16 µM"}
{"SMILES": "CC[C@H](C)[C@H](NC(=O)[C@H](CO)NC(=O)[C@H](CO)NC(=O)[C@H](Cc1ccccc1)NC(=O)CN)C(=O)N[C@@H](Cc1ccccc1)C(=O)N[C@@H](CCCCNC(=N)N)C(=O)NCC(=O)N[C@H](C(=O)N[C@@H](C)C(=O)N[C@@H](CCCCNC(=N)N)C(=O)N[C@@H](Cc1ccccc1)C(=O)N[C@@H](C)C(=O)N[C@@H](CO)C(=O)N[C@@H](CCCCNC(=N)N)C(=O)NCC(=O)N[C@@H](CC(C)C)C(=O)NCC(=O)N[C@@H](CCCCNC(=N)N)C(N)=O)C(C)C", "cell line": "HEK293", "assay": "MTT", "IC50": "> 100 µM"}
{"SMILES": "Cc1ncsc1-c1ccc([C@H](C)NC(=O)[C@@H]2C[C@@H](O)CN2C(=O)[C@@H](c2cc(N3CCC(CN4CCC(OC5CC(Oc6cc(N7C8CCC7CN(c7cc(-c9ccccc9O)nnc7N)C8)ccn6)C5)CC4)CC3)no2)C(C)C)cc1 (some centres unmarked)", "cell line": "HCC515", "assay": "ATP luminescence", "setting": "7 days", "IC50": "0.0529 µM"}
{"SMILES": "CC(C)C[C@H](NC(=O)[C@H](CO)NC(=O)[C@H](CO)NC(=O)CNC(=O)[C@@H]1CCCN1C(=O)[C@H](Cc1ccc(O)cc1)NC(=O)[C@H](CC(C)C)NC(=O)[C@H](CO)NC(=O)[C@H](CS)NC(=O)[C@H](CC(C)C)NC(=O)[C@@H](N)CC(C)C)C(=O)O", "cell line": "NCI-H1975", "assay": "MTT", "setting": "72 h", "IC50": "> 100 µM"}
{"SMILES": "N.N.[Cl][Pt][Cl]", "cell line": "HEK293", "assay": "MTT", "setting": "48 h", "IC50": "17.6 µM"}
{"SMILES": "CC[C@H](C)[C@H](NC(=O)CN)C(=O)NCC(=O)N[C@@H](C)C(=O)N[C@H](C(=O)N[C@@H](CC(C)C)C(=O)N[C@@H](CCCCN)C(=O)N[C@H](C(=O)N[C@@H](CC(C)C)C(=O)N[C@H](C(=O)N[C@H](C(=O)NCC(=O)N[C@@H](CC(C)C)C(=O)N1CCC[C@H]1C(=O)N[C@@H](C)C(=O)N[C@@H](CC(C)C)C(=O)N[C@H](C(=O)N[C@@H](CO)C(=O)N[C@@H](Cc1c[nH]c2ccccc12)C(=O)N[C@H](C(=O)N[C@@H](CCCCN)C(=O)N[C@@H](CCCNC(=N)N)C(=O)N[C@@H](CCCCN)C(=O)N[C@@H](CCCNC(=N)N)C(=O)N[C@@H](CCC(N)=O)C(=O)N[C@@H](CCC(N)=O)C(N)=O)[C@@H](C)CC)[C@@H](C)CC)[C@@H](C)O)[C@@H](C)O)C(C)C)C(C)C", "cell line": "HEK293", "assay": "MTT", "setting": "24 h", "IC50": "4.66 µM"}
